T cruzi HTS: blocks T. cruzi growth inside host cells. intracellular Trypanosoma cruzi in host cells, plate reader. activity score (inhibition), % at 5.01 µM. 22,000 compounds, 4.9% hits; in the data active means activity score above about 55%;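 further: parasites and compound incubated about four days before reading; 0% = median of neutral control wells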
INS-1E ATP HTS: preserves ATP levels in cytokine-treated INS-1E cells; INS-1E cytokine-induced death, ATP luminescence, 48 h; normalised: neutral wells 0, positive control 100; 20,000 compounds, 0.1% hits; protection from cytokine-induced ATP loss, % at 10 µM;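 active means mean replicate protection from cytokine-induced ATP loss at least 50% and at least 75% of replicates each reaching 50%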
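Test system: INS-1E rat cells | Quantity: 8000 cells per well | Medium: Phenol-red-free RPMI with 5% fetal bovine serum | Reagent: Cytokine cocktail of IFN-γ, TNF-α and IL-1β | Doses: One compound concentration, pin transfer | Timing: 48 h co-treatment, 10 min post-lysis read | Technique: Luminescent ATP assay (CellTiter-Glo)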
A1 apoptosis 2: A1 inhibition read as caspase activation; AID 2465; caspase activation, % (concentration not given with the values); MEF A1-2A-BIM cells, caspase-Glo luminescence, 3 h; percent of clofoctol response, DMSO zero; 24,000 tested, under 10 active; in the data active means caspase activation above about 5.9%
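Test system – A1-2A-BIM-expressing MEF cells · Input – 2500 cells/well · Medium – RPMI-1640 growth medium with 10% FBS · Compound dosing – 50 nL pinned compound · Timing – 3 h compound exposure at 37 °C · Technique – Caspase-Glo luminescence (DEVD substrate) · Evaluation – Caspase-3/7 activity from luminescence increase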
* = called active by the depositor; . = no result shown. This excerpt belongs to a sample that is enriched for hits.

SMILES | T cruzi HTS | INS-1E ATP HTS | A1 apoptosis 2
C[C@@H]1CN([C@@H](C)CO)C(=O)c2cccc(NC(=O)C3CCCCC3)c2O[C@H]1CN(C)Cc1ccc(-c2ccccc2)cc1 | 71.4* | -38.7 | .
CC1(C)[C@H]2CC=C(/C=N\NC(=O)c3ccccc3O)[C@@H]1C2 | 5.2 | -8.7 | -1.2
Cc1noc(C)c1S(=O)(=O)Nc1ccc2c(c1)CC(=O)N([C@@H](C)CO)C[C@H](C)[C@H](CN(C)Cc1ccccc1)O2 | 1.6 | 4.8 | -0.3
O=C(N/N=C/c1ccc(N(c2ccccc2)c2ccccc2)cc1)c1ccccn1 | 42.4 | 0.0 | .
C[C@H](CO)N1C[C@H](C)[C@@H](CN(C)Cc2ccc(-c3ccccc3)cc2)Oc2c(NC(=O)C3CC3)cccc2C1=O | 69.1* | -52.7 | .
C[C@H]1CN([C@@H](C)CO)C(=O)Cc2cc(NS(=O)(=O)c3ccc(Cl)cc3)ccc2O[C@@H]1CN(C)Cc1ccc(C(=O)Nc2ccccc2N)cc1 | . | . | 0.6
COC(=O)c1cn(CC(=O)N2CCOCC2)nn1 | . | . | 0.5
COc1ccc(NC(=O)Nc2ccc3c(c2)CC(=O)N([C@@H](C)CO)C[C@H](C)[C@H](CN(C)Cc2ccc(C(F)(F)F)cc2)O3)cc1 | 2.3 | -1.7 | -1.1
C[C@@H]1CN([C@@H](C)CO)C(=O)Cc2cc(NS(=O)(=O)c3ccc(F)cc3)ccc2O[C@H]1CN(C)Cc1ccc(C(=O)Nc2ccccc2N)cc1 | . | . | 0.5
O=C(CCCCCCC(=O)N/N=C/c1ccc(OCCO)cc1)NO | 6.3 | 115.8* | .
COc1ccc(CN(C)C[C@@H]2Oc3ccc(NC(=O)Nc4ccc(C(F)(F)F)cc4)cc3CC(=O)N([C@@H](C)CO)C[C@@H]2C)cc1 | 3.8 | -24.7 | -0.8
C[C@@H]1CN([C@H](C)CO)C(=O)c2cccc(NS(=O)(=O)c3cn(C)cn3)c2O[C@@H]1CN(C)CC1CCCCC1 | 60.4* | 1.1 | 1.0
CC(/C=C/C(=O)NO)=C\c1cccc(OCc2ccc(COc3ccc4ccncc4c3)cc2)c1 | . | . | -0.4
C=CCNC(=O)[C@@H]1[C@H]2C(=O)O[C@H](c3ccccc3)[C@H](c3ccccc3)N2[C@H](c2ccc(OCCO)cc2)[C@@]12C(=O)Nc1ccc(C#CCC(C(=O)OC)C(=O)OC)cc12 | . | . | 0.2
C[C@@H]1CN([C@H](C)CO)C(=O)c2cccc(NC(=O)Nc3cccc4ccccc34)c2O[C@H]1CN(C)C(=O)Nc1ccc(C(F)(F)F)cc1 | 24.5 | -30.8 | 0.7
C[C@H](CO)N1C[C@H](C)[C@H](CN(C)Cc2ccc(C(=O)Nc3ccccc3N)cc2)Oc2ccc(NC(=O)C3CCCCC3)cc2CC1=O | 61.4* | 28.6 | .
C[C@@H]1CCCCO[C@H](CN(C)Cc2ccc(C(F)(F)F)cc2)[C@@H](C)CN([C@H](C)CO)C(=O)c2cc(NS(=O)(=O)c3ccc(Cl)cc3)ccc2O1 | 69.1* | -31.3 | 1.6
C[C@H](CO)N1C[C@H](C)[C@@H](CN(C)S(=O)(=O)c2ccc(Cl)cc2)Oc2c(NC(=O)c3ccc(-c4nccs4)cc3)cccc2C1=O | 29.9 | 1.8 | .
C[C@H]1CN([C@@H](C)CO)C(=O)Cc2cc(NS(=O)(=O)c3ccccc3)ccc2O[C@@H]1CN(C)S(=O)(=O)c1ccc(Cl)cc1 | 4.5 | 5.9 | 0.6
COC(=O)CCCCCCC(=O)N/N=C/c1ccc2c(c1)CCO2 | -5.2 | -3.4 | .
C[C@H]1CN([C@@H](C)CO)C(=O)c2cccc(NC(=O)Nc3ccc(C(F)(F)F)cc3)c2O[C@@H]1CN(C)Cc1ccc(Cl)c(Cl)c1 | 77.4* | -26.9 | -0.2
C[C@@H]1CN([C@@H](C)CO)C(=O)c2cccc(NC(=O)c3ccncc3)c2O[C@H]1CN(C)Cc1ccc(Cl)c(Cl)c1 | 78.2* | 2.8 | 0.4
Cc1noc(C)c1S(=O)(=O)Nc1ccc2c(c1)CC(=O)N([C@H](C)CO)C[C@@H](C)[C@H](CN(C)Cc1ccc(Oc3ccccc3)cc1)O2 | 69.4* | -7.2 | .
C[C@@H]1CN([C@H](C)CO)C(=O)Cc2cc(NC(=O)Nc3ccc4c(c3)OCO4)ccc2O[C@@H]1CN(C)Cc1ccccc1 | 37.2 | 6.0 | .
C[C@@H]1CN([C@H](C)CO)C(=O)c2cccc(NC(=O)c3cnccn3)c2O[C@@H]1CN(C)S(=O)(=O)c1cccs1 | 5.7 | -3.8 | .
SMILES | T cruzi HTS | INS-1E ATP HTS | A1 apoptosis 2
C[C@@H]1CN([C@@H](C)CO)C(=O)Cc2cc(N(C)C)ccc2O[C@@H]1CN(C)Cc1ccc(C(F)(F)F)cc1 | -17.8 | -5.4 | 1.4
C[C@H]1CN([C@@H](C)CO)C(=O)Cc2cc(NC(=O)Nc3ccc4c(c3)OCO4)ccc2O[C@H]1CN(C)Cc1ccc(-c2ccccc2)cc1 | 76.4* | -38.9 | .
COc1ccc(NC(=O)Nc2cccc3c2O[C@@H](CN(C)S(=O)(=O)c2ccc(OC)cc2)[C@H](C)CN([C@H](C)CO)C3=O)cc1 | 17.2 | -6.5 | 0.7
C[C@H](CO)N1C[C@H](C)[C@H](CN(C)Cc2ccc(Cl)c(Cl)c2)Oc2ccc(NC(=O)Nc3ccccc3)cc2CC1=O | 74.8* | -33.6 | 1.2
CC(C)(C)OC(=O)NC/C=N/NC(=O)CCCCCCC(=O)Nc1ccccc1O | 16.0 | -5.8 | 0.8
COC(=O)CCCCCCC(=O)N/N=C/c1ccccc1OCCO | -9.3 | 5.2 | 0.9
Cc1noc(C)c1S(=O)(=O)Nc1ccc2c(c1)CC(=O)N([C@@H](C)CO)C[C@H](C)[C@H](CN(C)Cc1ccc(C(F)(F)F)cc1)O2 | 41.4 | 1.6 | .
C[C@@H]1CN([C@@H](C)CO)C(=O)c2cccc(NS(=O)(=O)c3cn(C)cn3)c2O[C@H]1CN(C)CC1CCCCC1 | 61.7* | 3.9 | .
CCOc1cc(/C=N/NC(=O)c2ccccn2)ccc1O | -5.5 | 3.1 | -1.3
CC(C)=CCC[C@H](C)C/C=N/NC(=O)CCCCCC(=O)NO | . | . | -0.3
O=S(=O)(N[C@@H]1CCCN(Cc2ccc(OCCO)cc2)C1)c1ccc(Cl)cc1 | . | . | 0.4
Cc1noc(C)c1S(=O)(=O)Nc1ccc2c(c1)CC(=O)N([C@@H](C)CO)C[C@H](C)[C@@H](CN(C)Cc1ccc(C(F)(F)F)cc1)O2 | 60.6* | 0.1 | .
C[C@H](CO)N1C[C@H](C)[C@H](CN(C)Cc2ccccc2)Oc2ccc(NC(=O)Nc3ccccc3)cc2CC1=O | -6.9 | 2.9 | 2.3
COc1ccc(NC(=O)Nc2ccc3c(c2)CC(=O)N([C@@H](C)CO)C[C@H](C)[C@@H](CN(C)Cc2ccc(C(F)(F)F)cc2)O3)cc1 | 74.0* | -19.3 | .

Bioassay records deposited in PubChem by Broad Institute.
